Reference: the EternaBench riboswitch data

System: MS2 coat protein
Experiment: apparent Kd, MS2 coat protein; higher = weaker binding; RNA-MaP array; FMN 200 µM where present
How it was run: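 Designs were transcribed by stalled E. coli RNA polymerase on Illumina sequencing-chip clusters. They were titrated with SNAP-549-labelled MS2 coat protein from 0.7 or 1.5 nM, doubling to 3 µM, without and then with constant ligand. Buffer: 100 mM Tris-HCl pH 7.5, 80 mM KCl, 4 mM MgCl2, BSA, DTT, yeast tRNA, Tween-20. Green signal was normalised to red-channel RNA signal and control-cluster median Fmax. Apparent Kd is the median of filtered per-cluster binding-curve fits.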

[1] = designed as: ON switch for flavin mononucleotide, no ligand
[2] = ligand present: flavin mononucleotide, designed as: ON switch for flavin mononucleotide
[3] = designed as: OFF switch for flavin mononucleotide, no ligand
[4] = ligand present: flavin mononucleotide, designed as: OFF switch for flavin mononucleotide

Sequence | apparent Kd [1] | apparent Kd [2] | apparent Kd [3] | apparent Kd [4]
CUCCCGAUCACAGGAUAUGCACAUACAAUUAAGGCAGAAGGGUGAUAGUCGGCCGGACAUGAGGAUCACCCAUGUGCAAGGAUA | 285 nM | 85.2 nM |  | 
GUGACGAAUGUAGGAUAUGCUGAGGAAUACUCAGCAGAAGGACAUGAGGAUCACCCAUGUCAUCCUAAUAAUAAAUAACGUCAC |  |  | 12.3 nM | 17.4 nM
ACAUGAUCAGGAUAUACAUGAGGAUCACCCAUGUUUAUCAAAAAAGGGCUUUCUACAUGUAGAAGGGAUCUUGU |  |  | 21.8 nM | 39.9 nM
GGACGUCACAUUAACAUGAGGAUCACCCAUGUCUCUUGACAUGAGGAUAUGGAUCCUAAUUGGAUCCAGAAGGCAUGGACGUCC | 1220 nM | 97.2 nM |  | 
GACGUCGGAAGUCGACGCCACUACAAGGAUAUGCACAUGAGGAUCACCCAUGUUACGAAAUCGUAGCAGAAGGUGUAGUCGUCU | 245 nM | 24 nM |  | 
UUAUACAUGAGGAUCUCCCAUGACAUGAGGAUCACCCAUGUGCAGGAUAUACGUGUUAUAAUAUAGUAGAAGGGCAGUCUAUAU |  |  | 36.8 nM | 104 nM
UCGGCGCGAGGAUAUACGUUUGCUUUUUAGGGUCGUGGCGUACAUGAGGAUCACCCAUGUAGAAGGCGCGCCGC |  |  | 16.9 nM | 52.7 nM
GUCAGCUCGUGAGGAUAUACAGCACUGCUUCGGCAGUGUAUUAAGAUCACAUGAGGAUCACCCAUGUAGAAGGCACGAGCUGAU |  |  | 28.1 nM | 599 nM
CGGCACCAAGGAUAUACAUGAGGAUCACCCAUGUUUUUUGGGCCCUUAAAAUCUACGUGUAGAAGGUGGGUCGA |  |  | 49.9 nM | 56.9 nM
UAUAUUUAUGUAGGAUAUGGUCUAUAAAAUAGACCAGAAGGACAUGAGGAUCACCCAUGUAUGAAAUUCCAUAAUUGCCGUGUA |  |  | 11.4 nM | 11.4 nM
CGCGAUGCGGUUGGCCCUGGGCGAGAGGAUAUGGGCAGCGAGACAUGAGGAUCACCCAUGUUUUCUCAGAAGGCUCGAGCAGGC | 181 nM | 17.1 nM |  | 
GAAUGUCGGGUAGGAUAUGACGUGCCACGGAGGUCAGAAGGGCCACGACAUGAGGAUCACCCAUGUACUGUAUUCCUUUUUCAA |  |  | 22.9 nM | 60.4 nM
AAUAAACAUGAGGAUCACCCAUGUCAGGAUAUGCGUCUAACCUAAUACCAUAGAUACGGCAGAAGGGACUAAUA |  |  | 50.2 nM | 33.8 nM
UGUCGGAGCAGAGGAUAUUACAUGAGGAUCACCCAUGUAUGAACCAAUAGCUGGAAAUAGCAAUGUAAGAAGGCUGCUCCGACA |  |  | 15.8 nM | 168 nM
GCGCGCGCAGGAUAUACAAUGGGCCCGGGAAACCGGGCCCUACAUGAGGAUCACCCAUGUAGAAGGGUGUGUGU |  |  | 606 nM | 468 nM
GUUUAGUGAGGAUAUGCGGCAUCGAUCGAGCGCGGUCGGCUACAGAAGGCACAUGAGGAUCACCCAUGUUUCUC |  |  | 41 nM | 278 nM
AAAACAUGAGGAUCACCCAUGUAAAGAUCGGUUAAUAAAAGUGAGGAUAUACUAAAUUUUAUAUAGUAGAAGGCACUGGGUACA | 22.9 nM | 30.1 nM |  | 
AGAUGUGAACAUGAGGAUCACCCAUGUGACUAGGUAUAUUUCAGAAGGCAUUUAUAGAGAUUAUAUGAGGAUAUGAAGUUUUAA | 12.7 nM | 6.59 nM |  | 
UCAGUAGAGUCAGGAUAUACCGAAAAGAAUCCUCACAUGAGGAUCACCCAUGUAGAAGGGACUCUACUGUAAGUCGGAAACGAC |  |  | 91.8 nM | 868 nM
AAACACGAUCGAGGAUAUCAUGCUUACGUCCCGGAUCCAUAAACAUGAGGAUCACCCAUGUGAUAUGAGAAGGCGAUAGUCAUA |  |  | 19.5 nM | 26.9 nM
AACUUACAUGAGGAUCACCCAUGUCAGGAUAUCGAAAUUGGCUCGCAAUUGCGAGCGACGAGAAGGGACGUUUU |  |  | 17.3 nM | 24.8 nM
UUUUUUGUAGUGAGGAUAUCGUUGUGGAUGUGGAUCGAGAAGGCACAUGAGGAUCACCCAUGUUAGUUGUGGUU |  |  | 155 nM | 216 nM
UCGAUAAGGAGAGGAUAUGGACAUGAGGAUCACCCAUGUACAUGGGAAUAUAUACUGAAUUUUUACUAGAAGGCUUACAUAAAU |  |  | 14.7 nM | 12.4 nM
GGACGUCGGAUAAACAUGAGGAUCACCCAUGUAACUAGACAUGAGGAUAUGGAUUCUAAUUGGAUCCAGAAGGUAUCGACGUCC | 193 nM | 211 nM |  | 
UAAGCGCAGGAGAAGGGCACUGGACGCUCGCUACAUGAGGAUCACCCAUGUGCAGGAUAUCCGGCGCCACCCGCAAACUCGGUG |  |  | 15.8 nM | 72.1 nM
ACAUUUUAUGCAGGAUAUUGACAUAUAUUUAAACAAGAAGGGCAUUACAUGAGGAUCACCCAUGUUAUAUUGGUAUAUAAGUUC |  |  | 17.4 nM | 14.8 nM
ACUUAUCAUGUAGGAUAUGCGUGGCGAAGCUAUGCAGAAGGACAUGAGGAUCACCCAUGUUUUAGCGUCUGCGUACAGAUGCGU |  |  | 54 nM | 192 nM
AUAUUCUAGAUAGGAUAUACUGAGGUUGAAUGGGUAGAAGGAUCGUUAGAGUGGACUACAUGAGGAUCACCCAUGUUGUUUAUU | 48.3 nM | 42.7 nM |  | 

Sequence | apparent Kd [1] | apparent Kd [2] | apparent Kd [3] | apparent Kd [4]
GUCACACACCGCUCCGUGUCUGACAUGAGGAUCACCCAUGUGAGAAGGUAGCGUCGCAGUAACGUUAAGGAUAUCACGUACAGA |  |  | 7.04 nM | 7.4 nM
AACAGCUCGUCAGGAUAUAUUAUCUUUUUAUGUAUUUAUGUACAUGAGGAUCACCCAUGUUGUUUGUAGAAGGGACGAGCUGAA |  |  | 30.4 nM | 26.5 nM
AUGUGGUUCCCGGCCAUCGUGUACGAGGAUAUCCUCGAACAUGAGGAUCACCCAUGUAACGUUGUGGAGAAGGCGUACGCUUGG | 130 nM | 7.73 nM |  | 
UGUUGUAUUACAGGAUAUCUAUUAUUUUUAUUUAGAGAAGGGUAUUCACAUGAGGAUCACCCAUGUAUAUACGAGGAAGAUGUG | 91.5 nM | 107 nM |  | 
AUGUGAGCAGGAUAUGCAGGUGUGCCGGAAGAAAGAAGAGGACAUGAGGAUCACCCAUGUAGAAGGGCUAGCCC |  |  | 49 nM | 31.3 nM
UUACCUCAUGAGAAGGCGAUCAUGAAACAUGAUCGAGGAUAUCAUGUAAACAUGAGGAUCACCCAUGUAUGGGUAUUAUGGUAA | 166 nM | 44.1 nM |  | 
AGUCAUACAGGAUAUACAUGAGGAUCACCCAUGUUUAUCCUACAUGGGUGAUCCUCAUGUAGAAGGGUAUGACA |  |  | 11.2 nM | 9.45 nM
AUCCGGGCUAACAUGAGGAUCACCCAUGUGUUAUACUUAAUAUAGGAUAUGUUUAUACUUUUUGGGCAGAAGGAUGGCCCGGAU | 83.1 nM | 68.8 nM |  | 
UGCAGGUGAGGAUAUGCGGGCGAUUAAACAUAUAAAUGCAAGCAGAAGGCACAUGAGGAUCACCCAUGUAGUCC |  |  | 26 nM | 36.1 nM
GCACGAGACUAAGGAUAUGGAGUGUCUACAUUAAACAUGAGGAUCACCCAUGUAAAGAGUACGAUUCAGAAGGUAGAGACGUGC | 51.5 nM | 23.5 nM |  | 
UGCCGUGUACAGAAGGGCGACAUGAGGAUCACCCAUGUCUCCUUGUUGGUCGUAGGAUAUGUACCGUGGCUCUCACCUGUGGGA |  |  | 5.57 nM | 6.95 nM
UUAUAUAGUGUGAGGAUAUGCUGGUCCUUGGAUCAGCAGAAGGCACAUGAGGAUCACCCAUGUAGUUUAUUAUU |  |  | 30.2 nM | 130 nM
CGUGUCAUCGAGAAGGCCUCAACAUGAGGAUCACCCAUGUUGUAAUAUGGGAGGAUAUCGAUGAUACAGCUACGUUUCGUAGCA | 21.1 nM | 6.03 nM |  | 
GCACGACAUGUAGGAUAUCGAGCGCCGGGCGCUCGAGAAGGACAUGAGGAUCACCCAUGUAUUCUGAGUGACCGAGGUCGAUGC |  |  | 31.2 nM | 180 nM
GCUAGUAUUGCAGGAUAUUGAUAUUAAUUAUGGCAAGAAGGGCAUUACAUGAGGAUCACCCAUGUUUUCCUUAGUCAUACUAGC |  |  | 5.33 nM | 5.39 nM
GUGCCUUGGGAGAAGGCCGAUAGCAAAGCUAUCGGAGGAUAUCCAUACCGGAAACGGACAUGAGGAUCACCCAUGUGGCACAAA | 16.3 nM | 7.6 nM |  | 
CUUUAGUGAGGAUAUGUGGCUUCGAUCGUGAGAUCGAGGCUACAGAAGGCACAUGAGGAUCACCCAUGUUCCUA |  |  | 16.6 nM | 59.4 nM
AAAUAACCUAGCAAAAUUUCCUCACAUGAGGAUCACCCAUGUAGAAGGCUGUCCUAAAAUAGGACAGAGGAUAUACGUGCUAGG |  |  | 6.82 nM | 107 nM
CUGUUAUAGGUCCAUUUUUACAACAUGAGGAUCACCCAUGUGCAGGAUAUCGUGUUAAUUUUCAUCGAGAAGGGCAUAGUCACG |  |  | 31.5 nM | 61.2 nM
GCGUAACAUGAGGAUCACCCAUGUGCCCGAGAAUUCGGGCCGAGAAGGGUGACCGGACGUAUGGCACAGGAUAUCGACGUUGUG | 25.2 nM | 12.1 nM |  | 
GGACGUGUCGUUUACAUGAGGAUCACCCAUGUCGAUAGACAUGAGGAUAUGGAUCCGAAUCGGAUCCAGAAGGCAUGCACGUCC | 260 nM | 26.8 nM |  | 
AGUAAAGGCCUGAGGUGUCCGAACAUGAGGAUCACCCAUGUAGAGGAUAUAGGUGGAAGUGACGCCUAGAAGGCUACGUGUCAU |  |  | 8.8 nM | 11 nM
GUGGUACAUGAGGAUCACCCAUGUAAGGAUAUAGUCGUCUGGUGGUCUCGGGUGGUGGCUAGAAGGUGCGUGCG |  |  | 189 nM | 177 nM
GCAAUAGCAUGAGGAUAUGCUGGAGUUUAGACAGCAGAAGGCAUGUCAUAAGACAUGAGGAUCACCCAUGUAGUUACAAUGGCA | 26.9 nM | 11.3 nM |  | 
UAACAGUUAGGAUAUACCAGGGUAUCCUCGCGGCGCCGAAAACAUGAGGAUCACCCAUGUAGAAGGAACCGUUU |  |  | 65 nM | 19.6 nM
GUGCACAUUCGAGGAUAUCGGAGAGGGAUCCUUCGAGAAGGCGAUUCAUGCUGUGUUAUUCUGGACAUGAGGAUCACCCAUGUG | 265 nM | 125 nM |  | 
AAGGGCUGAGGAUAUGCGCGGGCAAGAUCCUCAAUCCCAAAACAUGAGGAUCACCCAUGUAGAAGGCAGAAAUA |  |  | 33.2 nM | 24.2 nM
